How the values were obtained:
Assay type in all cases: functional, cell-based
[1] = Cytotoxicity against human HL60/TX1000 cells after 72 hrs by MTT assay; conditions: HL60/TX1000, 72 h
Method in brief: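 HL-60/TX1000 cells (Taxol-resistant HL-60 subline selected by stepwise Taxol exposure; overexpress MDR1/P-glycoprotein) grown in RPMI1640 with 10% FC plus penicillin/streptomycin, split every third day, set to 2 · 10⁵ cells/mL the day before the experiment, and used in exponential growth. Compounds were diluted into medium from 1 mM DMSO stock and tested at various concentrations for 72 h. IC50 was read by […] tetrazolium assay.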

P388 = test: Cytotoxicity against mouse P388 cells after 72 hrs […]; conditions: P388, 72 h
[2] = Cytotoxicity against human MESSA cells after 72 hrs […]; conditions: MES-SA
DU-145 = test: Cytotoxicity against human DU145 cells after 72 hrs […]; conditions: DU-145, 72 h
[3] = Cytotoxicity against human MDA435 cells after 72 hrs […]; conditions: MDA-MB-435, 72 h
[4] = Cytotoxicity against human MESSA/DX5 cells after 72 hrs […]; conditions: MES-SA/Dx5, 72 h
HL-60 = test: Cytotoxicity against human HL60 cells after 72 hrs […]; conditions: HL-60, 72 h

Compound	IC50 [1]	also measured
O=C(Nc1ccno1)C(=O)c1cn(Cc2ccc(Cl)cc2)c2ccccc12	0.05 µM	
Cc1cc(NC(=O)C(=O)c2cn(Cc3ccc(Cl)cc3)c3ccccc23)on1	0.05 µM	
O=C(Nc1noc2ccccc12)C(=O)c1cn(Cc2ccc(Cl)cc2)c2ccccc12	> 10 µM	
O=C(Nc1ccccn1)C(=O)c1cn(Cc2ccc(Cl)cc2)c2ccccc12	> 10 µM	
O=C(Nc1ccc2ncccc2c1)C(=O)c1cn(Cc2ccc(Cl)cc2)c2ccccc12	0.05 µM	
NC(=O)c1ccc(NC(=O)C(=O)c2cn(Cc3ccc(Cl)cc3)c3ccccc23)nc1	0.05 µM	
Cc1cnc(NC(=O)C(=O)c2cn(Cc3ccc(Cl)cc3)c3ccccc23)s1	0.05 µM	
O=C(Nc1ccncc1)C(=O)c1cn(Cc2ccc(Cl)cc2)c2ccccc12 [INDIBULIN]	0.05 µM	
Cc1ccc2cc(NC(=O)C(=O)c3cn(Cc4ccc(Cl)cc4)c4ccccc34)ccc2n1	0.5 µM	
O=C(Nc1cccnc1)C(=O)c1cn(Cc2ccc(Cl)cc2)c2ccccc12	6 µM	
CC(=O)O[C@H]1C(=O)[C@@]2(C)[C@H]([C@H](OC(=O)c3ccccc3)[C@]3(O)C[C@H](OC(=O)[C@H](O)[C@@H](NC(=O)c4ccccc4)c4ccccc4)C(C)=C1C3(C)C)[C@]1(OC(C)=O)CO[C@@H]1C[C@@H]2O [PACLITAXEL]		IC50 (P388): 0.01 µM
C[n+]1ccc(NC(=O)C(=O)c2cn(Cc3ccc(Cl)cc3)c3ccccc23)cc1	> 10 µM	
CSc1nnc(NC(=O)C(=O)c2cn(Cc3ccc(Cl)cc3)c3ccccc23)s1	1 µM	
Cc1cc(NC(=O)C(=O)c2cn(Cc3ccc(Cl)cc3)c3ccccc23)sn1	0.01 µM	
O=C(Nn1cnnc1)C(=O)c1cn(Cc2ccc(Cl)cc2)c2ccccc12	> 10 µM	
Cc1nsc(NC(=O)C(=O)c2cn(Cc3ccc(Cl)cc3)c3ccccc23)c1Cl	5 µM	
Cc1cc(NC(=O)C(=O)c2cc(Cc3ccc(C#N)cc3)n3ccccc23)sn1 [ROSABULIN]	0.02 µM	IC50 [2]: 0.01 µM; IC50 (DU-145): 0.05 µM; IC50 [3]: 0.05 µM; IC50 [4]: 0.05 µM; IC50 (P388): 0.01 µM; IC50 (HL-60): 0.05 µM
O=C(Nc1cccc2cccnc12)C(=O)c1cn(Cc2ccc(Cl)cc2)c2ccccc12	> 10 µM	
Cc1cc(NC(=O)C(=O)c2cn(Cc3ccc(Cl)cc3)c3ccccc23)no1	0.05 µM	
O=C(Nc1nncs1)C(=O)c1cn(Cc2ccc(Cl)cc2)c2ccccc12	0.1 µM	
Cc1cc(NC(=O)C(=O)c2cc(Cc3ccc(Cl)cc3)n3ccccc23)sn1	0.06 µM	
O=C(Nc1ccon1)C(=O)c1cn(Cc2ccc(Cl)cc2)c2ccccc12	0.05 µM	
CC(C)(C)c1csc(NC(=O)C(=O)c2cn(Cc3ccc(Cl)cc3)c3ccccc23)n1	5 µM	
